Screens: PubChem BioAssay, Broad Institute
Only some compounds are listed: those with a hit (about 2% of all), similar ones and a draw of the others.
CAL PDZ FP-1 = blocks peptide binding to human CAL PDZ domain | Q9HD26 | purified CAL PDZ, TMR-peptide fluorescence polarization, 1 h | inhibition, % at 20 µM | 0.02% of 330,000 active | AID 504414;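 active = highest replicate inhibition of at least 40%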;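 also: plate controls were DMSO neutral control wells for no effect and unlabeled competitor peptide control wells for full effect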
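System: purified tagged CAL PDZ domain construct (CerCALP). Schedule: 1 h incubation at room temperature before polarization reading. Medium: 25 mM sodium phosphate pH 7.4, 150 mM NaCl, TCEP, IgG, Thesit. Read-out: percent inhibition from loss of millipolarization. Measured by: FP readout, S and P plane fluorescence. Probe or stimulus: fluorescent TMR peptide probe.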
S100A4 MyoIIA = blocks human S100A4 binding to myosin IIA peptide | 0.14% of 360,000 active | AID 652163 | P26447 | inhibition, % at 10.7 µM | S100A4/TAMRA-MyoIIA peptide fluorescence polarization;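 active = mean inhibition of at least 70% across replicates, with every replicate also reaching that level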
Target sequence (P26447 whole entry, looked up): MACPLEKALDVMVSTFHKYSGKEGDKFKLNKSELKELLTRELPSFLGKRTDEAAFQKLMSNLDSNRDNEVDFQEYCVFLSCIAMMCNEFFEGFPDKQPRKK
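Assay system: human S100A4 monomer with TAMRA-labelled myosin IIA peptide / Buffer or medium: Calcium-containing HEPES buffer, pH 7.2 / Reagent: TAMRA-labelled myosin IIA heavy-chain peptide probe, 5 nM / Compound: one dose per compound / Timing: polarization read 5 min after assay mix addition, stable 5–60 min / Benchmarks: neutral control DMSO, positive control TFP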
CAL PDZ FP-2 = CAL PDZ (human) peptide binding inhibition; inhibition, % at 24.9 µM; AID 602252; 0.92% of 300,000 active; Q9HD26; purified CAL PDZ, TMR-peptide fluorescence polarization, 1 h;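 active = mean inhibition of at least 30% with at least half of replicates also reaching 30%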;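 also: 0% = DMSO neutral control and 100% = excess unlabeled competitor peptide PRC23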
dFosB act-1 = activators of mouse delta FosB homodimer; P13346; purified delta FosB, TAMRA-CDK5 oligo fluorescence polarization; percent of positive-control signal above neutral wells; activation, % at 25 µM; 0.99% of 340,000 active; AID 493131;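 active = mean activation above about 17%, with every replicate also reaching it, limit read from the data, passing the limit was not always enough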
Target sequence (P13346 whole entry, looked up): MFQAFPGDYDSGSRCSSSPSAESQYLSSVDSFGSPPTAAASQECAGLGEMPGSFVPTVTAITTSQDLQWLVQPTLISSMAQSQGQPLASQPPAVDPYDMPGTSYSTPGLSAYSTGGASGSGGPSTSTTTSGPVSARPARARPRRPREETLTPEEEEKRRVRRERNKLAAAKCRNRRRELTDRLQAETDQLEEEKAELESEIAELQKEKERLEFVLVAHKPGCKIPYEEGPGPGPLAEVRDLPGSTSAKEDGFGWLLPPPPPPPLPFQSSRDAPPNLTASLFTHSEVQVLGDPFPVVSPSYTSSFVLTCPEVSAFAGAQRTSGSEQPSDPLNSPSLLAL
CDK5 p35 inh = CDK5/p35 (human) kinase inhibition; Recombinant CDK5/p35, ADP-Glo luminescence, 60 min; 0.01% of 330,000 active; Q00535+Q15078; inhibition, % at 10 µM;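 active = highest replicate inhibition of at least 50% and at least 75% of replicates reaching 50%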;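 also: plate controls were DMSO neutral control for no effect and GW8510 at 10 µM for full effect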
Statin myotox sup = suppression of simvastatin myotoxicity; C2C12 myotubes + simvastatin, ATP luminescence, 48 h; scaled: DMSO 0, geranylgeraniol control 100; rescue of ATP level, % at 7.49 µM; 0.78% of 330,000 active; AID 602340;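 active = mean ATP rescue above about 67%, or every replicate alone reaching that limit, limit read from the data, passing the limit was not always enough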;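 also: myotubes were challenged with 10 µM simvastatin during compound exposure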
dFosB act-2 = delta FosB (mouse) homodimer activation; shares compounds with dFosB act-1; purified delta FosB, TAMRA-CDK5 oligo fluorescence polarization; normalised: neutral wells 0, positive control 100; activation, % at 24.9 µM; 2,400 tested, under 10 active;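 active = highest replicate activation at or above 34% and every replicate reaching that threshold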;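 also: higher polarization means more probe DNA bound by delta FosB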
* hit, by the source's call; ! = a repeat was not active.

What do the screens show for `O=Cc1cn(-c2ccccc2)nc1-c1cc2cc(O)ccc2oc1=O`?
CAL PDZ FP-1: -2; dFosB act-1: 25*; CDK5 p35 inh: 3; Statin myotox sup: -39; dFosB act-2: 3

Results for CC(=O)C1=C(C)NC(SCC(N)=O)=C(C#N)C1c1ccco1 (stereo not given) ?
CAL PDZ FP-1: -1; S100A4 MyoIIA: 1; dFosB act-1: -15; CDK5 p35 inh: -2; Statin myotox sup: 11

What do the screens show for `CNC(=O)c1sc(SC)cc1-c1ccc(Cl)cc1`?
CAL PDZ FP-1: 0; CAL PDZ FP-2: -2; dFosB act-1: 0; CDK5 p35 inh: 0; Statin myotox sup: 9

How did CS(=O)(=O)N(CC(=O)NCc1ccc2c(c1)OCO2)C1CCCCC1 do in these assays?
CAL PDZ FP-1: 0; S100A4 MyoIIA: 5; CAL PDZ FP-2: -4; dFosB act-1: -8; CDK5 p35 inh: 0; Statin myotox sup: 4

What do the screens show for `COc1ccccc1C(=O)NNC(=O)c1ccc2ccccc2c1`?
CAL PDZ FP-1: 0; S100A4 MyoIIA: 1; dFosB act-1: -2; CDK5 p35 inh: 0; Statin myotox sup: -5

How did CCNC(=O)c1c(NC(C)=O)sc2c1CCCC2 do in these assays?
CAL PDZ FP-1: 0; CAL PDZ FP-2: -5; dFosB act-1: -11; CDK5 p35 inh: 0

Results for CCOc1ccc(Br)cc1C(=O)Nc1ccc(C(=O)NCC(C)C)cc1 ?
CAL PDZ FP-1: -2; dFosB act-1: 74*; CDK5 p35 inh: 0; dFosB act-2: 2

How did COc1ccc(C(=O)CN2CCN(CCN3C(=O)c4cccc5cccc(c45)C3=O)CC2)cc1 do in these assays?
CAL PDZ FP-1: -2; S100A4 MyoIIA: 4; CAL PDZ FP-2: -4; dFosB act-1: 42*; CDK5 p35 inh: 1; dFosB act-2: 7

Results for NC(=O)CC(NC(=O)Cc1cccc2ccccc12)c1ccc(NCc2ccccc2)c([N+](=O)[O-])c1 (stereo not given) ?
CAL PDZ FP-1: 1; S100A4 MyoIIA: 3; CAL PDZ FP-2: -6; dFosB act-1: 47*; CDK5 p35 inh: -1; Statin myotox sup: -1; dFosB act-2: 2

How did C[C@H]1CN([C@@H](C)CO)C(=O)c2cc(C3=CCCC3)cnc2O[C@@H]1CN(C)C(=O)c1cccnc1 do in these assays?
S100A4 MyoIIA: 9; Statin myotox sup: -10

Results for Nc1cc(=O)[nH]c(SCC(=O)Nc2cc(S(=O)(=O)N3CCOCC3)ccc2Cl)n1 ?
CAL PDZ FP-1: -2; S100A4 MyoIIA: 0; CAL PDZ FP-2: -5; dFosB act-1: -6; CDK5 p35 inh: 1

What do the screens show for `CC(=O)Nc1cccc(NC(=O)CSc2nc(C3CC3)nc3ccccc23)c1`?
CAL PDZ FP-1: -6; S100A4 MyoIIA: -48; CAL PDZ FP-2: -7; dFosB act-1: 15; CDK5 p35 inh: 1; Statin myotox sup: -15

How did Cc1ccc(OCCn2c(C)c(/C=N/n3cnnc3)c3ccccc32)cc1 do in these assays?
CAL PDZ FP-1: -3; CAL PDZ FP-2: -2; dFosB act-1: 31*; CDK5 p35 inh: 0; Statin myotox sup: 29; dFosB act-2: 5

What do the screens show for `CCN(CC)CCn1c2ccccc2c2cnc(N)c(C#N)c21`?
CAL PDZ FP-1: 0; CAL PDZ FP-2: -1; dFosB act-1: 62*; CDK5 p35 inh: 1; dFosB act-2: -1

How did CC/C(=C(\c1ccccc1)c1ccc(OCCN(C)C)cc1)c1ccccc1 do in these assays?
CAL PDZ FP-1: -1; S100A4 MyoIIA: 4; CAL PDZ FP-2: -6; dFosB act-1: 24*!; CDK5 p35 inh: 1; Statin myotox sup: 4; dFosB act-2: -1

Results for CC(C)C[C@@H](CN1CCCC1CN1C(=S)NC[C@@H]1Cc1ccc(O)cc1)N1C[C@H](Cc2ccc(O)cc2)N(CC2CCCCCC2)C1=S (stereo not given in full) ?
CAL PDZ FP-1: -1; S100A4 MyoIIA: -4; CAL PDZ FP-2: -1; dFosB act-1: 21*; CDK5 p35 inh: 1; Statin myotox sup: -4; dFosB act-2: 2

What do the screens show for `CCc1ccc(CNC(=O)CCn2nc(C)c3c(C)n(-c4ccccc4)nc3c2=O)cc1`?
CAL PDZ FP-1: -1; S100A4 MyoIIA: -4; CAL PDZ FP-2: 2; dFosB act-1: 73*; CDK5 p35 inh: 1; Statin myotox sup: -9; dFosB act-2: 6

Results for COc1ccccc1/C=N/n1cnnc1 ?
CAL PDZ FP-1: -3; CAL PDZ FP-2: -2; dFosB act-1: -5; CDK5 p35 inh: -1; Statin myotox sup: 10

Results for CN(C)C(=O)Cn1c(SCC(=O)N2CCCc3ccccc32)nc2ccccc21 ?
CAL PDZ FP-1: -1; S100A4 MyoIIA: -2; CAL PDZ FP-2: -4; dFosB act-1: -6; CDK5 p35 inh: -18; Statin myotox sup: -2

What do the screens show for `O=C(Nc1ccc(-c2nnn(CC(=O)N3CCN(C(=O)c4ccco4)CC3)n2)cc1)c1ccc(F)cc1`?
CAL PDZ FP-1: -1; S100A4 MyoIIA: -10; CAL PDZ FP-2: -4; dFosB act-1: 35*; CDK5 p35 inh: 2; Statin myotox sup: 8; dFosB act-2: 5

Results for COc1ccc2nc(C)cc(SCC(=O)Nc3c(C)cccc3C)c2c1 ?
CAL PDZ FP-1: -3; S100A4 MyoIIA: 1; CAL PDZ FP-2: -3; dFosB act-1: 73*; CDK5 p35 inh: 1; dFosB act-2: -4

What do the screens show for `COCCNC(=O)COc1ncnc2ccc(Br)cc12`?
CAL PDZ FP-1: -1; CAL PDZ FP-2: -6; dFosB act-1: -3; CDK5 p35 inh: 0; Statin myotox sup: 13

Results for CN(C)S(=O)(=O)n1cc(/C=C(\NC(=O)c2ccccc2F)C(=O)N2CCCC2)c2ccccc21 ?
CAL PDZ FP-1: -3; S100A4 MyoIIA: -5; CAL PDZ FP-2: -1; dFosB act-1: -5; Statin myotox sup: -9

What do the screens show for `CO[C@@H]1CN(C)C(=O)c2ccc(NS(=O)(=O)CC(F)(F)F)cc2OC[C@@H](C)N(C)C[C@H]1C`?
S100A4 MyoIIA: -6

How did Cc1ccccc1OCC(=O)N/N=C/c1ccncc1 do in these assays?
CAL PDZ FP-1: -1; CAL PDZ FP-2: 0; dFosB act-1: 3; CDK5 p35 inh: -4

What do the screens show for `COc1ccc(C(=O)Cn2c(N3CCCCC3)nc3c2c(=O)n(C)c(=O)n3C)cc1OC`?
CAL PDZ FP-1: -2; S100A4 MyoIIA: 2; CAL PDZ FP-2: 2; dFosB act-1: -7; CDK5 p35 inh: 1
